Experimental data from PMC8994735 (Targeted Oncology, 2021).
Read-outs that look alike come from different tables or passages of the source.

Test system: East Asian patients with advanced nonhematologic malignancies
Format: in vivo, human
Method in brief: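 AEs were graded by NCI CTCAE v4.03 in all patients receiving ≥ 1 oral dose, given once daily or once weekly in 28-day cycles for up to 12 months. Follow-up lasted 30 days after the last dose. Entry required ECOG 0–1, fasting glucose ≤ 130 mg/dL and triglycerides ≤ 300 mg/dL. Summaries were descriptive.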

[1] = QW dose escalation 20 mg (n = 3)
[2] = QW dose escalation 30 mg (n = 3)

CC(C)n1nc(-c2ccc3oc(N)nc3c2)c2c(N)ncnc21 [sapanisertib]
Treatment-related AE hyperglycemia (QW arm): 50%
Treatment-related AE nausea (QW arm): 100%
AEs resulting in discontinuation [1]: 0 n (%)
AEs resulting in dose interruption [1]: 2 (67) n (%)
AEs resulting in dose reduction [1]: 0 n (%)
Any AE [1]: 3 (100) n (%)
Any grade ≥ 3 AE [1]: 3 (100) n (%)
On-study deaths [1]: 0 n (%)
SAEs [1]: 2 (67) n (%)
Treatment-related AE [1]: 3 (100) n (%)
Treatment-related SAEs [1]: 1 (33) n (%)
Treatment-related grade ≥ 3 AE [1]: 1 (33) n (%)
AEs resulting in discontinuation [2]: 1 (33) n (%)
AEs resulting in dose interruption [2]: 1 (33) n (%)
AEs resulting in dose reduction [2]: 0 n (%)
Any AE [2]: 3 (100) n (%)
Any grade ≥ 3 AE [2]: 1 (33) n (%)
On-study deaths [2]: 0 n (%)
SAEs [2]: 1 (33) n (%)
Treatment-related AE [2]: 3 (100) n (%)
Treatment-related SAEs [2]: 0 n (%)
Treatment-related grade ≥ 3 AE [2]: 0 n (%)
AE by preferred term: Abdominal pain (QW dosing n = 6): 1 (17) n (%)
AE by preferred term: Alanine aminotransferase increased (QW dosing n = 6): 3 (50) n (%)
AE by preferred term: Anemia (QW dosing n = 6): 1 (17) n (%)
AE by preferred term: Aspartate aminotransferase increased (QW dosing n = 6): 3 (50) n (%)
AE by preferred term: Blood alkaline phosphatase increased (QW dosing n = 6): 4 (67) n (%)
AE by preferred term: Blood bilirubin increased (QW dosing n = 6): 2 (33) n (%)
AE by preferred term: Decreased appetite (QW dosing n = 6): 3 (50) n (%)
AE by preferred term: Diarrhea (QW dosing n = 6): 1 (17) n (%)
AE by preferred term: Erythema (QW dosing n = 6): 1 (17) n (%)
AE by preferred term: Fatigue (QW dosing n = 6): 2 (33) n (%)
AE by preferred term: Gamma-glutamyltransferase increased (QW dosing n = 6): 2 (33) n (%)
AE by preferred term: Headache (QW dosing n = 6): 1 (17) n (%)
AE by preferred term: Hiccups (QW dosing n = 6): 2 (33) n (%)
AE by preferred term: Hyperglycemia (QW dosing n = 6): 4 (67) n (%)
AE by preferred term: Hypokalemia (QW dosing n = 6): 1 (17) n (%)
AE by preferred term: Lymphocyte count decreased (QW dosing n = 6): 1 (17) n (%)
AE by preferred term: Nausea (QW dosing n = 6): 6 (100) n (%)
AE by preferred term: Platelet count decreased (QW dosing n = 6): 1 (17) n (%)
AE by preferred term: Pyrexia (QW dosing n = 6): 1 (17) n (%)
AE by preferred term: Stomatitis (QW dosing n = 6): 2 (33) n (%)
AE by preferred term: Vomiting (QW dosing n = 6): 3 (50) n (%)
AE by preferred term: Weight decreased (QW dosing n = 6): 3 (50) n (%)
Grade ≥ 3 AE: Alanine aminotransferase increased (QW dosing n = 6): 1 (17) n (%)
Grade ≥ 3 AE: Aspartate aminotransferase increased (QW dosing n = 6): 1 (17) n (%)
Grade ≥ 3 AE: Cholangitis acute (QW dosing n = 6): 1 (17) n (%)
Grade ≥ 3 AE: Enteritis (QW dosing n = 6): 1 (17) n (%)
Grade ≥ 3 AE: Gamma-glutamyltransferase increased (QW dosing n = 6): 2 (33) n (%)
Grade ≥ 3 AE: Hyperglycemia (QW dosing n = 6): 1 (17) n (%)
Grade ≥ 3 AE: Lymphocyte count decreased (QW dosing n = 6): 1 (17) n (%)
Grade ≥ 3 AE: Malignant neoplasm progression (QW dosing n = 6): 1 (17) n (%)
Patients with ≥ 1 grade 3 or higher AE (QW dosing n = 6): 4 (67) n (%)
AEs resulting in discontinuation (QW total (n = 6)): 1 (17) n (%)
AEs resulting in dose interruption (QW total (n = 6)): 3 (50) n (%)
AEs resulting in dose reduction (QW total (n = 6)): 0 n (%)
Any AE (QW total (n = 6)): 6 (100) n (%)
Any grade ≥ 3 AE (QW total (n = 6)): 4 (67) n (%)
On-study deaths (QW total (n = 6)): 0 n (%)
SAEs (QW total (n = 6)): 3 (50) n (%)
Treatment-related AE (QW total (n = 6)): 6 (100) n (%)
Treatment-related SAEs (QW total (n = 6)): 1 (17) n (%)
Treatment-related grade ≥ 3 AE (QW total (n = 6)): 1 (17) n (%)
AE by preferred term: Abdominal pain (Total n = 28): 4 (14) n (%)
AE by preferred term: Alanine aminotransferase increased (Total n = 28): 7 (25) n (%)
AE by preferred term: Anemia (Total n = 28): 6 (21) n (%)
AE by preferred term: Aspartate aminotransferase increased (Total n = 28): 9 (32) n (%)
AE by preferred term: Blood alkaline phosphatase increased (Total n = 28): 4 (14) n (%)
AE by preferred term: Blood bilirubin increased (Total n = 28): 2 (7) n (%)
AE by preferred term: Constipation (Total n = 28): 4 (14) n (%)
AE by preferred term: Decreased appetite (Total n = 28): 14 (50) n (%)
AE by preferred term: Diarrhea (Total n = 28): 3 (11) n (%)
AE by preferred term: Erythema (Total n = 28): 3 (11) n (%)
AE by preferred term: Erythema multiforme (Total n = 28): 2 (7) n (%)
AE by preferred term: Fatigue (Total n = 28): 9 (32) n (%)
AE by preferred term: Gamma-glutamyltransferase increased (Total n = 28): 4 (14) n (%)
AE by preferred term: Gastrointestinal inflammation (Total n = 28): 2 (7) n (%)
AE by preferred term: Headache (Total n = 28): 3 (11) n (%)
AE by preferred term: Hiccups (Total n = 28): 2 (7) n (%)
AE by preferred term: Hyperglycemia (Total n = 28): 13 (46) n (%)
AE by preferred term: Hypokalemia (Total n = 28): 4 (14) n (%)
AE by preferred term: Lymphocyte count decreased (Total n = 28): 5 (18) n (%)
AE by preferred term: Nausea (Total n = 28): 17 (61) n (%)
AE by preferred term: Neutrophil count decreased (Total n = 28): 2 (7) n (%)
AE by preferred term: Platelet count decreased (Total n = 28): 7 (25) n (%)
AE by preferred term: Pruritus (Total n = 28): 2 (7) n (%)
AE by preferred term: Pyrexia (Total n = 28): 5 (18) n (%)
AE by preferred term: Rash erythematous (Total n = 28): 2 (7) n (%)
AE by preferred term: Rash maculo-papular (Total n = 28): 5 (18) n (%)
AE by preferred term: Rash pustular (Total n = 28): 2 (7) n (%)
AE by preferred term: Stomatitis (Total n = 28): 16 (57) n (%)
AE by preferred term: Urticaria (Total n = 28): 3 (11) n (%)
AE by preferred term: Vomiting (Total n = 28): 8 (29) n (%)
AE by preferred term: Weight decreased (Total n = 28): 10 (36) n (%)
AE by preferred term: White blood cell count decreased (Total n = 28): 4 (14) n (%)
Grade ≥ 3 AE: Acute myocardial infarction (Total n = 28): 1 (4) n (%)
Grade ≥ 3 AE: Alanine aminotransferase increased (Total n = 28): 1 (4) n (%)
Grade ≥ 3 AE: Aspartate aminotransferase increased (Total n = 28): 2 (7) n (%)
Grade ≥ 3 AE: Blood creatine phosphokinase increased (Total n = 28): 1 (4) n (%)
Grade ≥ 3 AE: Cholangitis acute (Total n = 28): 1 (4) n (%)
Grade ≥ 3 AE: Decreased appetite (Total n = 28): 1 (4) n (%)
Grade ≥ 3 AE: Diarrhea (Total n = 28): 1 (4) n (%)
Grade ≥ 3 AE: Enteritis (Total n = 28): 1 (4) n (%)
Grade ≥ 3 AE: Gamma-glutamyltransferase increased (Total n = 28): 3 (11) n (%)
Grade ≥ 3 AE: Gastrointestinal inflammation (Total n = 28): 1 (4) n (%)
Grade ≥ 3 AE: Genital herpes (Total n = 28): 1 (4) n (%)
Grade ≥ 3 AE: Gingivitis (Total n = 28): 1 (4) n (%)
Grade ≥ 3 AE: Hyperglycemia (Total n = 28): 1 (4) n (%)
Grade ≥ 3 AE: Jaundice cholestatic (Total n = 28): 1 (4) n (%)
Grade ≥ 3 AE: Lymphocyte count decreased (Total n = 28): 3 (11) n (%)
Grade ≥ 3 AE: Malignant neoplasm progression (Total n = 28): 1 (4) n (%)
Grade ≥ 3 AE: Nausea (Total n = 28): 2 (7) n (%)
Grade ≥ 3 AE: Neutrophil count decreased (Total n = 28): 1 (4) n (%)
Grade ≥ 3 AE: Platelet count decreased (Total n = 28): 1 (4) n (%)
Grade ≥ 3 AE: Post herpetic neuralgia (Total n = 28): 1 (4) n (%)
Grade ≥ 3 AE: Pruritus (Total n = 28): 1 (4) n (%)
Grade ≥ 3 AE: Rash maculo-papular (Total n = 28): 2 (7) n (%)
Grade ≥ 3 AE: Rash pustular (Total n = 28): 1 (4) n (%)
Grade ≥ 3 AE: Renal impairment (Total n = 28): 1 (4) n (%)
Grade ≥ 3 AE: Sepsis (Total n = 28): 1 (4) n (%)
Grade ≥ 3 AE: Stomatitis (Total n = 28): 2 (7) n (%)
Grade ≥ 3 AE: Urticaria (Total n = 28): 1 (4) n (%)
Grade ≥ 3 AE: White blood cell count decreased (Total n = 28): 1 (4) n (%)
Patients with ≥ 1 grade 3 or higher AE (Total n = 28): 18 (64) n (%)
Patients reporting at least one AE (across all doses): 100%
Discontinued treatment due to AEs (both arms): Four
On-study deaths (whole study): no on-study deaths
